Measured values reported in the M2OR odorant receptor database.

What was measured:
Details in all cases: stereoisomer not certain
UniProt Q7TR79 = biological target: T1, UniProt Q7TR79
T1 sequence (whole entry): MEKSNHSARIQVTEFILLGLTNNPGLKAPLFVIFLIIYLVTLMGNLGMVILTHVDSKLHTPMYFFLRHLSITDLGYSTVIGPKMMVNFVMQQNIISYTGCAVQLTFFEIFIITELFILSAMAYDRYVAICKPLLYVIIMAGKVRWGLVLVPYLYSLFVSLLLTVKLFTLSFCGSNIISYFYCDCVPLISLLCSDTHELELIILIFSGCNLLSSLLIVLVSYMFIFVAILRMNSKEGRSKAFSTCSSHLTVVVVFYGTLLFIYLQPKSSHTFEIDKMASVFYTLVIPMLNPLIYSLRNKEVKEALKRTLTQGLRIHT
Outline: (§1)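 Assay methods differ from source to source, frequently being transient luciferase assays in mammalian cell lines. For each receptor–molecule pair, the label responsive (active) applies when the original authors judged the measured signal statistically different from baseline, and non-responsive (inactive) applies otherwise.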

UniProt Q7TRX0 = biological target: T2, UniProt Q7TRX0
T2 sequence (whole entry): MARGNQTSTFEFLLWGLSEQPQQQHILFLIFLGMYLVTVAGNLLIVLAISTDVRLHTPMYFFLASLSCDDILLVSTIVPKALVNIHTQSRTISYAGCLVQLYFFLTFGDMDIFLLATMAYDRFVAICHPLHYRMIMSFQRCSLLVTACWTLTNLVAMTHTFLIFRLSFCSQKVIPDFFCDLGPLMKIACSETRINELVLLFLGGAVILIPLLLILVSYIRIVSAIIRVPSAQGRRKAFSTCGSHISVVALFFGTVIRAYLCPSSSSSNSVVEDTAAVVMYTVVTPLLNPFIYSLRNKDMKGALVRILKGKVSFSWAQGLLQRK
Outline: as §1

UniProt Q7TRM0 = biological target: T3, UniProt Q7TRM0
T3 sequence (whole entry): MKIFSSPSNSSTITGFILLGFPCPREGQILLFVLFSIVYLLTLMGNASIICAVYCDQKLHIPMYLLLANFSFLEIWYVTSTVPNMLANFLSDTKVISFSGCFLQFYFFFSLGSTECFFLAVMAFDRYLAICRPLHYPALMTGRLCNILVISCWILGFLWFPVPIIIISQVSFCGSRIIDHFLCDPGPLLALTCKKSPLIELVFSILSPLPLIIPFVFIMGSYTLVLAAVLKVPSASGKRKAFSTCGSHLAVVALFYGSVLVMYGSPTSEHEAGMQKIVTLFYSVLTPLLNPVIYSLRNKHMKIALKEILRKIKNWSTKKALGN
Outline: as §1

UniProt Q7TRN9 = biological target: T4, UniProt Q7TRN9
T4 sequence (whole entry): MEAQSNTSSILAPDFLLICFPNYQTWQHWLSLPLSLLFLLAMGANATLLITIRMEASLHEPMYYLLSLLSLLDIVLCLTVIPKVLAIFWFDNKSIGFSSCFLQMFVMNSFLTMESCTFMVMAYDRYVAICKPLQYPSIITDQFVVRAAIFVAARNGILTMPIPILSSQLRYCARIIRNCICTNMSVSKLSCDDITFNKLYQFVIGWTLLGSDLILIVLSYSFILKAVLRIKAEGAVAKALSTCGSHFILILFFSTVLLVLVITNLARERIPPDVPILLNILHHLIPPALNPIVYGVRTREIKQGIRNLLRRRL
Outline: as §1

UniProt Q7TRR8 = biological target: T5, UniProt Q7TRR8
T5 sequence (whole entry): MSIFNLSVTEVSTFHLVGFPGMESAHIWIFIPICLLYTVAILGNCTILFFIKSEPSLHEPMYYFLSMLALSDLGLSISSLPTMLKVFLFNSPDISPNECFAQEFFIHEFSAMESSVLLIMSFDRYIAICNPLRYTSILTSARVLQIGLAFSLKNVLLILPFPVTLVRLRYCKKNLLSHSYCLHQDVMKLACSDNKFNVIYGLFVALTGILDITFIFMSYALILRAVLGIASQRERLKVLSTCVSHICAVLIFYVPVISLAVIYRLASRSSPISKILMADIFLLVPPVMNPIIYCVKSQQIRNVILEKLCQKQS
Outline: as §1

## CCCCCCCOC(=O)C(C)C
UniProt Q7TR79
  odorant receptor agonist call: inactive
UniProt Q7TRX0
  odorant receptor agonist call: inactive

## C1CCOCC1
UniProt Q7TR79
  odorant receptor agonist call: inactive
UniProt Q7TRX0
  odorant receptor agonist call: inactive

## CCC(C)O (stereo not given)
UniProt Q7TR79
  odorant receptor agonist call: inactive
UniProt Q7TRX0
  odorant receptor agonist call: inactive

## CC(=O)OC1(C)CCC23CC1C(C)(C)C2CCC3C (stereo not given)
UniProt Q7TR79
  odorant receptor agonist call: inactive
UniProt Q7TRX0
  odorant receptor agonist call: inactive

## CCC=CCCCCC=O
UniProt Q7TR79
  odorant receptor agonist call: inactive
UniProt Q7TRX0
  odorant receptor agonist call: inactive

## CC(=O)OCCc1ccccc1
UniProt Q7TR79
  odorant receptor agonist call: inactive
UniProt Q7TRX0
  odorant receptor agonist call: inactive

## CC(CC=O)CCCC(C)(C)O (stereo not given)
UniProt Q7TR79
  odorant receptor agonist call: inactive
UniProt Q7TRX0
  odorant receptor agonist call: inactive

## CCCCCC(C=O)=Cc1ccccc1
UniProt Q7TR79
  odorant receptor agonist call: inactive
UniProt Q7TRX0
  odorant receptor agonist call: inactive

## COc1nccnc1C
UniProt Q7TR79
  odorant receptor agonist call: inactive
UniProt Q7TRX0
  odorant receptor agonist call: inactive

## C=CC(=C)CCC=C(C)CCC=C(C)C
UniProt Q7TR79
  odorant receptor agonist call: inactive
UniProt Q7TRX0
  odorant receptor agonist call: inactive

## O=C(O)CCCCCC(=O)O
UniProt Q7TRM0
  odorant receptor agonist call: inactive
UniProt Q7TRN9
  odorant receptor agonist call: inactive
UniProt Q7TRR8
  odorant receptor agonist call: inactive

## CCCCCCC(=O)OCCCC
UniProt Q7TR79
  odorant receptor agonist call: inactive
UniProt Q7TRX0
  odorant receptor agonist call: inactive

## O=C([O-])CCCCC(=O)[O-].[H+].[H+]
UniProt Q7TRM0
  odorant receptor agonist call: inactive
UniProt Q7TRN9
  odorant receptor agonist call: inactive
UniProt Q7TRR8
  odorant receptor agonist call: inactive

## O=C(O)C1CCC1
UniProt Q7TR79
  odorant receptor agonist call: inactive
UniProt Q7TRX0
  odorant receptor agonist call: inactive
